Neddylation inh – cullin neddylation inhibition | P61081+Q13564 | TR-FRET cullin neddylation, biochemical | inhibition, % at 25 µM | 360,000 tested, 0.58% active | AID 651699; in the data active = inhibition above about 36%
SR-BI DiI-HDL act – enhances SR-BI lipid uptake from DiI-HDL; CHO ldlA[mSR-BI] cells, DiI-HDL uptake fluorescence, 3 h; 100 = double the neutral-control signal; 320,000 tested, 0.096% active; activation, % at 12.5 µM;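 active = mean replicate activation of at least 60% and every replicate at or above 60%; inconclusive = mean or all-replicate condition met, but not both; inactive = mean below 60% and not all replicates reaching 60%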
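System: CHO ldlA[mSR-BI] cells / Medium: HEPES-buffered (25 mM, pH 7.4) F12 plus 0.5% BSA / Probe or stimulus: labelled HDL, 10 µg/mL / Doses: single compound concentration, delivered by pin transfer / Schedule: 3 h, 37 °C / Measured by: DiI fluorescence, bottom read / Measure: cell-associated DiI fluorescence as measure of HDL uptake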
UBC13 polyUb – inhibitors of human UBC13 polyubiquitin chain formation | P61088 | inhibition, % at 20 µM | TR-FRET | AID 485273 | 330,000 tested, 0.47% active; in the data active = inhibition above about 45%, passing the limit was not always enough; inconclusive = no clear call, values can overlap the other calls
SR-BI DiI inh – blocks mouse SR-BI lipid uptake from DiI-HDL | Q61009 | ldlA[mSR-BI] CHO cells, DiI-HDL uptake fluorescence, 3 h | inhibition, % at 12.5 µM | 320,000 tested, 0.96% active | AID 488896;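 active = mean replicate inhibition of at least 70% and a set share of replicates each scoring 70 or more; inconclusive = meets just one of the two criteria; inactive = fails both criteria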
Target sequence (Q61009 whole entry, looked up): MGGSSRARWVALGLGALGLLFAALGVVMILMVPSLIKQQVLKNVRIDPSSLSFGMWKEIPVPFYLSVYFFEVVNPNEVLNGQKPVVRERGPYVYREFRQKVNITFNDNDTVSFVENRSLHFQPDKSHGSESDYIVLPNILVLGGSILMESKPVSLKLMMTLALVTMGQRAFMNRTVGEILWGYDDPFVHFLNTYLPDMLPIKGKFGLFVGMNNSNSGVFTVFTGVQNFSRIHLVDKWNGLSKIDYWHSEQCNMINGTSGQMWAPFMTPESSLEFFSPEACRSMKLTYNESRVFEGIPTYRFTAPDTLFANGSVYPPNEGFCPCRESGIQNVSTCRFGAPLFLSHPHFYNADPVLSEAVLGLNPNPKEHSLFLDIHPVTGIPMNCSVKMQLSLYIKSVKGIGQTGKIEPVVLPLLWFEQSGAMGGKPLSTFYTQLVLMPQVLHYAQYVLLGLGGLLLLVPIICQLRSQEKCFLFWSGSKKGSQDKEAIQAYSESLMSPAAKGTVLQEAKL
DiI quench – quenches DiI-HDL fluorescence, an SR-BI assay artifact; shares compounds with SR-BI DiI inh; cell-free DiI-HDL fluorescence quenching, 30 min; AC50, µM (doses to about 35 µM); 470 tested, 20% active; AID 540326;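 active = quenching, a falling signal, with AC50 below a set limit tied to the top valid dose, actives reach about 32 µM in these data; inconclusive = no clear call, values can overlap the other calls; inactive = rising signal, and the rest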
Neddyl conf – confirmation of human cullin neddylation inhibitors; 1,800 tested, 13% active; calls only at 25 µM; shares compounds with Neddylation inh; TR-FRET cullin neddylation biochemical assay; in the data active = inhibition above about 40%;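 also: neddylation substrate is the cullin 1 ring ligase complex with SKP2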
Each line names hits and unclear results; the compound was inactive in the other large screens (follow-up assays come after a bar, where shown). A selection: hits, their analogues and other compounds. The true share with any hit is near 1.9%.

CN(C)C(=O)c1ccc(-n2nc(C(F)(F)F)c3c2CCCC3)cc1	SR-BI DiI inh 82.7 | DiI quench inactive
Clc1ccc(Cn2nnc(-c3ccc(N4CCOCC4)cc3)n2)cc1	SR-BI DiI inh 83.5 | DiI quench inactive
COC(=O)c1[nH]c2cc(OC)ccc2c1NC(=O)c1ccc2c(c1)OCO2	Neddylation inh 41.6, SR-BI DiI inh 71.7 | DiI quench 11.9µM | Neddyl conf inactive
CN1CCN(C2Cc3cc(F)ccc3Sc3ccc(Cl)cc32)CC1 (stereo not given)	none
CCOc1ccc(NC(=O)CN2CCN(CC(=O)Nc3ccc(N(C)C)cc3)CC2)cc1	SR-BI DiI inh 86.1 | DiI quench inactive
CCC(C)c1ccccc1N1CC(C(=O)N2CCN(S(=O)(=O)c3ccccc3Br)CC2)CC1=O (stereo not given)	SR-BI DiI inh 78.1 | DiI quench inactive
CCCC(C(=O)NC(C)(C)C)N(Cc1ccc(F)cc1)C(=O)c1snc(C(N)=O)c1N (stereo not given)	none
COc1ccc(N=c2oc3cc(O)ccc3cc2C(=O)NCC2CCCO2)cc1 (stereo not given)	none (not shown: Neddylation inh)
Cc1nc2c(OCc3ccc(C#N)cc3)cccn2c1N(C)Cc1cccs1	none (no result: SR-BI DiI-HDL act, UBC13 polyUb, SR-BI DiI inh)
Cc1cc(C)cc(NC(=O)CCc2c(C)nn(-c3ccc(N4CCCCC4)nn3)c2C)c1	SR-BI DiI inh 79.5 | DiI quench inactive
CCc1nc2ccc(C(=O)NCCOc3ccc(OC)cc3)cn2c1N(C)Cc1cccs1	none (no result: SR-BI DiI-HDL act, UBC13 polyUb, SR-BI DiI inh)
CCC(=O)N1CCc2cc(-c3csc(NC(=O)c4ccco4)n3)ccc21	SR-BI DiI inh 87.8 | DiI quench inactive
O=C(O)Cc1ccc2c(c1)Cc1cccnc1O2	none (no result: SR-BI DiI-HDL act, UBC13 polyUb, SR-BI DiI inh)
CCN(C(=O)COC(=O)CCC(=O)c1ccc(Cl)cc1)c1c(N)n(Cc2ccccc2)c(=O)[nH]c1=O	none (no result: UBC13 polyUb)
Cc1cccc(N(C(=O)c2snc(C(N)=O)c2N)C(C(=O)NC2CCCC2)c2ccncc2)c1 (stereo not given)	none (no result: SR-BI DiI-HDL act, SR-BI DiI inh)
Cc1ccccc1N(C(=O)c1snc(C(N)=O)c1N)C(C(=O)NC1CCCCC1)c1ccc(O)cc1 (stereo not given)	none (not shown: Neddylation inh, SR-BI DiI-HDL act, SR-BI DiI inh)
COc1cccc(-c2nnn(CC(=O)N(C3CCCCC3)C3CCS(=O)(=O)C3)n2)c1 (stereo not given)	none (no result: SR-BI DiI-HDL act, UBC13 polyUb, SR-BI DiI inh)
CCOC(=O)CSc1c(-c2ccc(Cl)cc2)[nH]c2ccccc12	SR-BI DiI inh 75.4 | DiI quench inactive
CCc1ccc(NC(=O)COC(=O)Cn2cnc3ccccc32)cc1	UBC13 polyUb inconclusive
O=C(Nc1cccc2c1CCCC2)c1cc(C2CCCCN2C(=O)c2cccs2)on1 (stereo not given)	none (no result: SR-BI DiI-HDL act, UBC13 polyUb, SR-BI DiI inh)
O=[N+]([O-])c1ccccc1C=NNC(=S)NN=Cc1ccccc1[N+](=O)[O-]	none (no result: UBC13 polyUb)
CC(=O)Nc1ccc(S(=O)(=O)Nc2cc(C)c(-n3nc4ccccc4n3)cc2O)cc1	SR-BI DiI inh 92.9 | DiI quench 9.6µM
O=C(Cc1cccs1)NCCSc1c(-c2ccc(Cl)cc2)[nH]c2ccccc12	SR-BI DiI inh inconclusive (not shown: Neddylation inh) | DiI quench inactive
CNC(=O)CN1C(=O)c2cccc3cccc1c23	none
O=C(c1cn(-c2ccccc2)nc1-c1cccc([N+](=O)[O-])c1)N1CCCCC1	SR-BI DiI inh 72.5 | DiI quench inactive
CCOc1ccc(/C=N/NC(=O)c2ccc(CSc3nc4ccccc4[nH]3)cc2)cc1	none
COC(=O)c1cc(OC)c(OC)cc1NC(=O)Nc1ccccc1OC	none
CCCCNC(=O)c1cc2nc3c(c(C(F)(F)F)n2n1)CCc1ccccc1-3	none
CCOC(=O)c1[nH]c2c(c1C)C(=O)CC(c1ccc(F)cc1)C2 (stereo not given)	SR-BI DiI inh inconclusive | DiI quench inactive
COc1cc(C#Cc2c(-c3cncn3C)n(C)c3ccc(-c4ccc(OC)c(OC)c4)cc23)cc(OC)c1	none (not shown: Neddylation inh)
CCNc1nc(NCC)nc(OCCOC(C)=O)n1	none
CC(C)C(=O)N1CCc2cc(-c3csc(N)n3)ccc21	SR-BI DiI inh 78.8 | DiI quench inactive
CCN1C(=O)CCN(C2CCCC2)c2nc(Nc3ccc(C(=O)NC4CCN(C)CC4)cc3OC)ncc21	Neddylation inh 31 (no result: UBC13 polyUb) | Neddyl conf inactive
CCC(C)[C@H](NC(=O)N1CC(=O)Nc2ccccc21)C(=O)N[C@@H](Cc1c[nH]c2ccccc12)C(=O)O (stereo not given in full)	none
O=C1CCCN1C(=O)CSc1ncnc2sccc12	none
